Consider 17 compounds from ChEMBL document CHEMBL3351931, “Synthesis of natural-like acylphloroglucinols with anti-proliferative, anti-oxidative and tube-formation inhibitory activity” (Eur J Med Chem, 2014).

Molecules are shown by their SMILES. pIC50: −log10 of the molar value. Active and inactive are the calls of the source. The rule behind the calls is not given here.

Data set [1] is described as follows: Antiproliferative activity against human HMEC1 cells after 72 hrs. The data set is classed as functional, cell-based. As to conditions: HMEC-1, 72 h. Summed up: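 SV-40T-transfected HMEC-1 seeded 1.5 × 10³ cells/well in ECGM with 10% FCS, supplement mix and antibiotics, 37 °C, 5% CO2. After 24 h, a reference plate was crystal-violet stained for baseline. The remaining cells were given increasing compound concentrations (DMSO stock) for 72 h, then crystal violet stained and read at 540 nm. 0.1% DMSO in ECGM served as negative control. IC50 ± SD from three independent experiments with different passages, hexaplicates per concentration.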

Data set [2] in a line: Antioxidant activity in phosphate buffer assessed as trolox equivalents ratio at pH 7.4 after 15 mins by ORAC-fluorescein assay. The data set is classed as physicochemical. The following applies: pH 7.4, 0.25 h. Summed up: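 ORAC-FL: fluorescein probe (final 300 nM) in 75 mM phosphate buffer pH 7.4; antioxidant (test compounds 1–5 µM, five concentrations; Trolox 1–8 µM standards) preincubated with fluorescein 15 min at 37 °C. Reaction started with AAPH (final 12 mM). Fluorescence read every min for 80 min (ex 485/em 536 nm). AUC converted to Trolox equivalents; quadruplicate, ≥4 independent assays.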

Data set [3] has as its system HMEC-1. Nature of the data set: Antiangiogenic activity in HMEC1 assessed as inhibition of tube formation at 6.25 to 50 uM after 19 hrs by matrigel assay. The data set is classed as functional. The following applies: Homo sapiens.
The test system of data set [4] is HMEC-1. The data set is described as follows: Antiangiogenic activity in HMEC1 assessed as inhibition of tube formation at 12.5 to 100 uM after 19 hrs by matrigel assay. The following applies: Homo sapiens. The data set is classed as functional.

`CCC(=O)c1c(O)cc(O)c(C/C=C(\C)CCC=C(C)C)c1O` gave a pIC50 in data set [1] of 4.65. Further, the Ratio in data set [2] was found to be 0.6. `COc1cc(O)c(CC=C(C)C)c(O)c1C(=O)/C=C/c1ccc(O)cc1` [XANTHOHUMOL]: the Ratio in data set [2] stood at 2.3. In turn, `CCC(C)C(=O)c1c(O)cc(O)c(C/C=C(\C)CCC=C(C)C)c1O` (stereo not drawn) had a negative-log IC50 (pIC50) in data set [1] of 4.96. For the same compound, the inhibition entry with HMEC-1 [3] is “Active”. Moreover, in data set [2], the Ratio is 0.4. Take `CC1(C)CCc2c(cc(O)c(C(=O)c3cc(O)cc(O)c3)c2O)O1`: in data set [1], the pIC50 was 4.59. For the same compound, the Ratio in data set [2] is reported as 3.

In turn, `CC(=O)c1c(O)cc(O)c(C/C=C(\C)CCC=C(C)C)c1O` gave a pIC50 in data set [1] of 4.65. In data set [2], the Ratio turned out to be 1. The corresponding values for `CCC(C)C(=O)c1c(O)cc2c(c1O)CCC(C)(C)O2` (stereo not drawn) are 4.53 and 1.2. Compound `COc1cc(C(=O)c2c(O)cc3c(c2O)CCC(C)(C)O3)cc(OC)c1O` had a negative logarithm of the IC50 (pIC50) in data set [1] of 4.62. The Ratio in data set [2] came to 3.

`CC(=O)c1c(O)cc(O)c2c1OC(C)(CCC=C(C)C)CC2` (stereo not drawn) had a pIC50 in data set [1] of 4.69. Moreover, the Ratio in data set [2] was 0.8.

`CC1(C)CCc2c(cc(O)c(C(=O)c3ccc(O)cc3)c2O)O1` gave a pIC50 in data set [1] of 4.27. For the same compound, in data set [2], the Ratio was 6.6. For the compound `COc1cc(C(=O)c2c(O)cc3c(c2O)CCC(C)(C)O3)cc(OC)c1OC`, the pIC50 in data set [1] was 4.29. Take `COc1cc(C(=O)c2c(O)cc3c(c2O)CCC(C)(C)O3)cc(O)c1O`: the negative logarithm of the IC50 (pIC50) in data set [1] is 5.12. In addition, in data set [2], the Ratio turned out to be 2.1. For `CC(C)=CCC/C(C)=C/Cc1c(O)cc(O)c(C(=O)C(C)C)c1O` the same measures were 4.68 and 0.8. Regarding `COc1ccc(C(=O)c2c(O)cc3c(c2O)CCC(C)(C)O3)cc1OC`, the inhibition entry with HMEC-1 [4] is “Active”. This compound also gave a pIC50 in data set [1] of 4.32. Also, the Ratio in data set [2] was determined as 1.3. `COc1ccc(C(=O)c2c(O)cc3c(c2O)CCC(C)(C)O3)cc1` gave a negative logarithm of the IC50 (pIC50) in data set [1] of 4.36. Besides, in data set [2], the Ratio is 1.1.

In data set [1], `CC1(C)CCc2c(cc(O)c(C(=O)c3ccc(O)c(O)c3)c2O)O1` had a pIC50 of 6.06. In data set [2], the Ratio turned out to be 2.8. For `CCCC(C)C(=O)c1c(O)cc(O)c(C/C=C(\C)CCC=C(C)C)c1O` (stereo not drawn) the same measures were 5.06 and 0.3. As for `CCC(C)C(=O)c1c(O)cc(O)c2c1OC(C)(CCC=C(C)C)CC2` (stereo not drawn), in data set [2], the Ratio amounted to 0.3.

Broadly, the pIC50 is −log10 of the IC50, conventionally taken in molar units. Read a high pIC50 as a small IC50.
